The source made the active and inactive calls. The rule behind the calls is not given here.
What was measured:
Staphylococcus aureus [1] = test: Bactericidal activity against planktonic phase of methicillin-resistant Staphylococcus aureus ATCC 33591 assessed as log reduction in bacterial colony forming units at 16 ug/ml incubated for 6 hrs followed by plating on agar plate for 24 hrs by time-kill kinetic assay; assay type: functional
Outline: (§1)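 Time-kill: 6 h mid-log culture diluted to 10⁵ CFU/mL in MHB, incubated at 37 °C with compound at […]; 0.9% saline control. Aliquots at 1, 2, 4, 6, 8 and 12 h ten-fold diluted in saline, plated on NB agar 24 h at 37 °C; colonies counted, log scale.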

Staphylococcus aureus [2] = test: Induction of membrane depolarization in Staphylococcus aureus ATCC 33591 assessed as increase in fluorescence intensity measured upto 28 mins by DiSC3 staining based fluorescence spectroscopic technique; assay type: functional, organism-based
Outline: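 Mid-log MRSA washed in 5 mM HEPES pH 7.4 and resuspended in 1:1:1 HEPES (5 mM), glucose (5 mM) and KCl (100 mM). Loaded with DiSC3(5) at 2 µM final, 30 min in the dark. Baseline fluorescence (ex 622/em 670 nm) read 4 min, compound added, monitored to 28 min. Water control; triplicates averaged.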

Staphylococcus aureus [3] = test: Antibacterial activity against Staphylococcus aureus ATCC 33591 assessed as increase in dead cells by measuring bright red fluorescence intensity at 32 ug/ml after 2 hrs by SYTO-9/propidium iodide staining based fluorescence microscopy analysis; assay type: functional, organism-based
Outline: (§2)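 Mid-log cells (~10⁸ CFU/mL) pelleted and resuspended in 0.9% saline. Treated with 32 µg/mL compound for 2 h at 37 °C, pelleted and resuspended in saline. Stained with SYTO9 (3 µM) plus PI (15 µM) for 15 min in the dark, unbound dye removed, then imaged by fluorescence microscopy at 100×.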

Staphylococcus aureus [4] = test: Antibacterial activity against methicillin-resistant Staphylococcus aureus R3545 clinical isolate after 24 hrs by tecan plate reader analysis; assay type: functional; conditions: R3545, 24 h
Outline: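 Colony grown 24 h on NB agar at 37 °C, then 6 h in nutrient broth to mid-log (10⁸ CFU/mL by drop plating), diluted to 10⁵ CFU/mL in Mueller Hinton broth; added 9:1 to two-fold serial compound dilutions in MHB. Incubated 24 h, 37 °C; OD600 read. Triplicate per concentration, experiment run twice; MIC taken from the range of triplicate OD values.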

[5] = Ratio of EC50 for human A549 cells to MIC for vancomycin-resistant Staphylococcus aureus clinical isolate 1; assay type: toxicity
Staphylococcus aureus [6] = test: Antibacterial activity against Staphylococcus aureus ATCC 33591 assessed as decrease in live cells at 32 ug/ml after 2 hrs by SYTO-9/propidium iodide staining based fluorescence microscopy analysis; assay type: functional, organism-based; outline: as §2
Pseudomonas aeruginosa = test: Antibacterial activity against Pseudomonas aeruginosa MTCC 424 after 24 hrs by tecan plate reader analysis; assay type: functional; conditions: MTCC 424, 24 h
Outline: (§3)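 Broth microdilution MIC. Glycerol stocks grown on MacConkey agar 24 h at 37 °C, then a single colony in nutrient broth 6 h to mid-log (~10⁸ CFU/mL). Cells diluted to 10⁵ CFU/mL in Mueller Hinton broth and added to two-fold compound dilutions. Incubated 24 h at 37 °C, OD600 read. Triplicate wells, experiment run twice.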

Staphylococcus aureus [7] = test: Antibacterial activity against Staphylococcus aureus ATCC 33591 using compound preincubated with human 50% plasma for 3 hrs and measured after 24 hrs by tecan-plate reader analysis; assay type: functional
Outline: (§4)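 Compound mixed 1:1 with human plasma, human serum or mouse liver homogenate (50%) and held 3 h at 37 °C. Saline and PBS incubations served as controls. Mixtures two-fold diluted (saline for plasma/serum, PBS for homogenate), then MRSA ATCC33591 (~10⁵ CFU/mL in MHB) added.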

Escherichia coli = test: Antibacterial activity against Escherichia coli MTCC 443 after 24 hrs by tecan plate reader analysis; assay type: functional; conditions: MTCC 443, 24 h; outline: as §3
Staphylococcus aureus [8] = test: Antibiofilm activity against Staphylococcus aureus ATCC 33591 assessed as reduction in biofilm biomass at 16 to 64 ug/ml incubated for 24 hrs followed by plating on agar plate for 24 hrs by crystal violet staining assay relative to control; assay type: functional
Outline: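 Coverslip biofilms grown 24 h at 37 °C in nutrient broth with 1% glucose and 1% NaCl, then treated with compound for 24 h. PBS-washed and air-dried, stained with 0.1% w/v crystal violet for 5-10 min, washed, stain recovered in 95% ethanol, OD 522 nm read. Two experiments, mean with standard deviation.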

Staphylococcus aureus [9] = test: Antibiofilm activity against Staphylococcus aureus R3545 assessed as bacterial cell viability by measuring log reduction in bacterial colony forming units at 16 ug/ml incubated for 24 hrs followed by plating on agar plate for 24 hrs; assay type: functional
Outline: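 Mid-log MRSA diluted to 10⁵ CFU/mL in nutrient broth with 1% glucose and 1% NaCl. Biofilms grown on glass coverslips 24 h at 37 °C, static. PBS-washed biofilms treated with compound in biofilm medium 24 h at 37 °C, static; medium-only control. Cells detached with trypsin-EDTA (1:4 in saline) for 15 min, ten-fold diluted, plated on NB agar 24 h; viable counts compared with untreated.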

MDCK = test: Cytotoxicity against dog MDCK cells up to 128 ug/ml after 24 hrs by alamar blue assay; assay type: cell-based, Canis lupus familiaris
Outline: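 About 10⁴ cells/well in DMEM with 10% FBS. Medium replaced with two-fold compound dilutions and incubated 24 h at 37 °C, 5% CO₂. Alamar Blue added for a further 4 h, absorbance 570 nm (600 nm reference). Viability normalized to untreated and 0.1% Triton-X wells. Triplicates; sigmoidal fit gives the 50% viability concentration.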

Staphylococcus aureus [10] = test: Antibacterial activity against Staphylococcus aureus ATCC 33591 using compound preincubated with human 50% serum for 3 hrs and measured after 24 hrs by tecan-plate reader analysis; assay type: functional; outline: as §4
Staphylococcus aureus [11] = test: Bactericidal activity against metabolically inactive stationary phase methicillin-resistant Staphylococcus aureus R3545 assessed as log reduction in bacterial colony forming units at 32 ug/ml incubated for 6 hrs followed by plating on agar plate for 24 hrs by visual counting analysis; assay type: functional
[12] = Hemolytic activity in human erythrocytes after 1 hr; assay type: ADME, cell-based, Erythrocyte
Outline: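 Heparinized donor blood. Erythrocytes washed three times in PBS and resuspended to 5 vol%, then mixed 3:1 with compound serially diluted in water. Incubated 1 h at 37 °C and centrifuged. Supernatant A540 read; % hemolysis relative to water and 0.1 vol% Triton-X controls.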

Staphylococcus aureus [13] = test: Induction of membrane permeabilization in Staphylococcus aureus ATCC 33591 assessed as increase in fluorescence intensity measured upto 28 mins by propidium iodide staining based fluorescence spectroscopic technique; assay type: functional, organism-based
Outline: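 Mid-log MRSA washed in 5 mM HEPES and resuspended in 1:1 HEPES (5 mM) and glucose (5 mM). Propidium iodide added at 10 µM final. Baseline fluorescence (ex 535/em 617 nm) read 4 min, compound in water added, read to 28 min. Water control; triplicates averaged.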

Staphylococcus aureus [14] = test: Bactericidal activity against planktonic phase of methicillin-resistant Staphylococcus aureus ATCC 33591 assessed as log reduction in bacterial colony forming units at 32 ug/ml incubated for 8 hrs followed by plating on agar plate for 24 hrs by time-kill kinetic assay; assay type: functional; outline: as §1
Staphylococcus aureus [15] = test: Ratio of MIC for Staphylococcus aureus ATCC 33591 using compound preincubated with mouse 50% liver homogenate for 3 hrs to MIC for Staphylococcus aureus ATCC 33591 using non-treated compound; assay type: functional, organism-based; outline: as §4

CCCCCCNC(=O)C[N+](C)(CCO)CCCCCCCCCCCC[N+](C)(CCO)CC(=O)NCCCCCC.O=C([O-])C(F)(F)F.O=C([O-])C(F)(F)F (stereo not drawn)
Activity (Staphylococcus aureus [1]): >2 log10CFU/ml
Activity (Staphylococcus aureus [2]): Dose-dependent effect
Activity (Staphylococcus aureus [3]): Active
MIC (Staphylococcus aureus [4]): 1 to 2 µg/mL
selectivity ratio [5]: 94 to 97
inhibition (Staphylococcus aureus [6]): Active
MIC (Pseudomonas aeruginosa): 128 µg/mL
MIC (Staphylococcus aureus [7]): 4 µg/mL
MIC (Escherichia coli): 2 µg/mL
inhibition (INH) (Staphylococcus aureus [8]): 60%
Activity (Staphylococcus aureus [9]): >4 log10CFU/ml
Activity (MDCK): Non-Toxic
MIC (Staphylococcus aureus [10]): 4 µg/mL
Activity (Staphylococcus aureus [11]): 2.8 log10CFU/ml
HC50 at 1 h [12]: 577 µg/mL
Activity (Staphylococcus aureus [13]): Dose-dependent effect
Activity (Staphylococcus aureus [14]): 5 log10CFU/ml
Ratio (Staphylococcus aureus [15]): 2
